High-throughput results deposited in PubChem BioAssay by The Scripps Research Institute Molecular Screening Center.
ARFGAP1 inhibitor: rat ARFGAP1 inhibition. Q62848. Arfgap1-stimulated ARF1 GTP hydrolysis, GDP FP detection. inhibition, % at 16.5 µM. hit rate 0.26% among 360,000;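 active means inhibition above a per-plate limit, mean inhibition of low control wells plus 3 SD, cut at about 25% in these data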;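 further: 0% = DMSO wells with enzyme and 100% = wells lacking Arfgap1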
Target sequence (Q62848 1-136 limits assumed): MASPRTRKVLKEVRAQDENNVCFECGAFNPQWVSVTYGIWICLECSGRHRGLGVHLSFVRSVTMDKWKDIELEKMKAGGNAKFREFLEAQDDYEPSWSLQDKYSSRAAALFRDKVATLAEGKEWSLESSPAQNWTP
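Repeats: one replicate per compound; assay system: rat Arfgap1 catalytic domain, aa 1-136; times: enzyme reaction 120 min at 25 °C after 20 min preincubation; detection: FP of antibody-bound GDP Alexa 633 tracer, ex 620/em 688 nm; benchmarks: high control wells lacking Arfgap1, low control full reaction with DMSO; reagent: human ARF1(Δ1-17)-GTP substrate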
TDP2 inh: blocks human TDP2 phosphodiesterase activity | inhibition, % at 12.8 µM | hit rate 0.34% among 370,000 | O95551 | AID 720702 | recombinant TDP2, T5PNP hydrolysis, p-nitrophenol absorbance 415 nm;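 active means inhibition above the mean of all tested compounds plus 3 SD, set per campaign, cut at about 25% in these data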;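 further: 0% = DMSO with enzyme and 100% = buffer with substrate but no TDP2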
Target sequence (O95551 whole entry, looked up): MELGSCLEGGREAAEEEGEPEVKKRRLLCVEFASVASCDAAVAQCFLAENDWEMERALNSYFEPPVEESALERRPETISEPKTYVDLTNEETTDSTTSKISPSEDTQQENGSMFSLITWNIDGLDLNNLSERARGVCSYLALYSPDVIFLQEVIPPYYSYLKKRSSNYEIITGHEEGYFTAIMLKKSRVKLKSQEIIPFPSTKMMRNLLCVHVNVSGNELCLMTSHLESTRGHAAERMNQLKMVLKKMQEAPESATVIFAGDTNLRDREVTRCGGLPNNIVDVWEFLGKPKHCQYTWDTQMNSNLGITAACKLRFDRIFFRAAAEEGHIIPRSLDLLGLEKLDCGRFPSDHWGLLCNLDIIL
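Assay system: recombinant human TDP2 / Reagent: T5PNP substrate at 5 mM, a TopII-DNA adduct mimic / Measured by: epi absorbance from released p-nitrophenol / Evaluation: % inhibition relative to enzyme-containing and enzyme-free wells / Control set: enzyme-free and DMSO wells / Replicates: each compound tested once, singlicate / Schedule: enzyme reaction with compound for 2 h at 37 °C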
MBD2 inh: inhibitors of human MBD2 binding to methylated oligonucleotide | Q9UBB5 | TR-FRET | inhibition, % at 4.4 µM | hit rate 0.31% among 370,000; in the data active means inhibition above about 13%
LEDGF integ inh: blocks HIV-1 LEDGF/p75-dependent DNA integration; TR-FRET IN-LEDGF/p75 DNA integration, Eu/Cy5; inhibition, % at 3.7 µM; hit rate 0.64% among 370,000;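 active means inhibition above the screen-wide mean plus 3 SD, cut at about 13% in these data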;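 further: signal is the Cy5 over europium emission ratio at 671 and 618 nm; 0% = plate median of compound wells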
UHRF1 binding: blocks human UHRF1 binding to methylated DNA | UHRF1 binding to methylated oligo, TR-FRET | inhibition, % at 4.4 µM | hit rate 0.75% among 370,000 | AID 687016;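 further: UHRF1 SRA domain binding a hemimethylated CpG hairpin DNA probe; 0% = median of test compound wells and 100% = reference inhibitor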
ASAP1 GAP inh: inhibitors of human ASAP1 ArfGAP activity | Q9ULH1 | ASAP1-stimulated ARF1 GTP hydrolysis, GDP FP detection | inhibition, % at 16.5 µM | hit rate 0.19% among 360,000; in the data active means inhibition above about 25%;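 further: 0% = vehicle with enzyme and substrate and 100% = no enzyme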
UHRF1 ctr MBD2: counter-screen for MBD2 inhibitors: human UHRF1 methylated DNA binding inhibitors | shares compounds with MBD2 inh | UHRF1 binding to methylated oligonucleotide, TR-FRET | inhibition, % at 4.4 µM | hit rate 25% among 1,000;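 further: UHRF1 SRA domain binding a labeled hemimethylated CpG hairpin DNA; 0% = vehicle only and 100% = reference inhibitor with vehicle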
MBD2 DBD conf: confirmation of human MBD2-DBD methylated oligonucleotide binding inhibitors | hit rate 26% among 1,000 | shares compounds with MBD2 inh | inhibition, % at 4.4 µM | TR-FRET MBD2-DBD binding to methylated oligonucleotide; in the data active means inhibition above about 14%
Active calls of the source: *. This is a sample that favours compounds with a hit; in the whole collection about 2% have one here. Unless noted, no stated cut-off is given here; in the data, active means inhibition above about 21%; inactive means the rest.

What do the screens show for `CC(C)n1nnnc1C1c2ccccc2OCC(=O)N1Cc1cccc(C(F)(F)F)c1` (centres undefined)?
TDP2 inh: 0; MBD2 inh: 4; LEDGF integ inh: -3; UHRF1 binding: 1

What do the screens show for `CCOC(=O)c1c(C)n(C)c2ccc(OC)c([N+](=O)[O-])c12`?
ARFGAP1 inhibitor: 6; TDP2 inh: 2; MBD2 inh: 13*; LEDGF integ inh: 2; UHRF1 binding: 29*; ASAP1 GAP inh: 1; UHRF1 ctr MBD2: 9; MBD2 DBD conf: 1

What do the screens show for `COc1cc2c(cc1OC)-c1c(OC)c(OC)cc3ccnc(c13)C2=O`?
ARFGAP1 inhibitor: 6; TDP2 inh: 6; MBD2 inh: 33*; LEDGF integ inh: -2; UHRF1 binding: 37*; ASAP1 GAP inh: 5; UHRF1 ctr MBD2: 53*; MBD2 DBD conf: 46*

Results for CCN(CC(=O)Nc1c(F)cccc1F)C(=O)/C=C/c1ccc2ccccc2n1 ?
ARFGAP1 inhibitor: 7; TDP2 inh: -7; MBD2 inh: 30*; LEDGF integ inh: 10; UHRF1 binding: 64*; ASAP1 GAP inh: -14; UHRF1 ctr MBD2: 66*; MBD2 DBD conf: 58*

How did O=C(CSc1ccccc1)N1CCc2ccccc21 do in these assays?
ARFGAP1 inhibitor: 11; TDP2 inh: 4; MBD2 inh: 14*; LEDGF integ inh: 4; UHRF1 binding: 22*; ASAP1 GAP inh: -3; UHRF1 ctr MBD2: 2; MBD2 DBD conf: 2

How did Cc1c(Nc2c3ccccc3nc3ccccc23)c(=O)n(-c2ccccc2)n1C do in these assays?
ARFGAP1 inhibitor: 2; TDP2 inh: -14; MBD2 inh: 24*; LEDGF integ inh: -4; UHRF1 binding: -2; ASAP1 GAP inh: 4; UHRF1 ctr MBD2: 1; MBD2 DBD conf: -5

What do the screens show for `CCOC(=O)[C@@]12CN(C(=O)OC(C)(C)C)CC=C1N(Cc1ccc(OC)cc1)C(=O)[C@H]2CC(=O)NCc1cccc2ccccc12`?
TDP2 inh: 2; MBD2 inh: -5; LEDGF integ inh: -1; UHRF1 binding: -2

How did COC(=O)c1ccc2nc(-c3ccc(F)cc3)c(Cc3ccc(OC)cc3C)n2c1 do in these assays?
ARFGAP1 inhibitor: 7; TDP2 inh: -2; MBD2 inh: 9; LEDGF integ inh: 0; UHRF1 binding: 21; ASAP1 GAP inh: -10

Results for COc1ccc(NC(=O)C[C@@H]2C(=O)N(c3ccc(OC)cc3)CC2(C)C)cc1 ?
ARFGAP1 inhibitor: -5; TDP2 inh: 7; MBD2 inh: 40*; LEDGF integ inh: 4; UHRF1 binding: -3; ASAP1 GAP inh: -10; UHRF1 ctr MBD2: 1; MBD2 DBD conf: 6

How did O=C(Cc1cccs1)N(Cc1cccs1)C1(C(=O)NC2CCCC2)CCCCC1 do in these assays?
ARFGAP1 inhibitor: -8; TDP2 inh: 4; MBD2 inh: 13*; LEDGF integ inh: 4; UHRF1 binding: 24*; ASAP1 GAP inh: 4; UHRF1 ctr MBD2: 2; MBD2 DBD conf: 4

What do the screens show for `CCCCC(=O)Nc1ccc(N2CCN(c3ccc(F)cc3)CC2)cc1`?
ARFGAP1 inhibitor: 0; TDP2 inh: 1; MBD2 inh: 34*; LEDGF integ inh: 6; UHRF1 binding: 4; ASAP1 GAP inh: 3; UHRF1 ctr MBD2: 3; MBD2 DBD conf: 2

What do the screens show for `C[C@@]12C(=O)N(c3ccccc3)C(=O)N1[C@@H]1c3ccccc3OC[C@@H]1[C@H]2c1ccccc1`?
ARFGAP1 inhibitor: 3; TDP2 inh: 2; MBD2 inh: -1; LEDGF integ inh: 2; UHRF1 binding: 1; ASAP1 GAP inh: 1

What do the screens show for `COC(=O)C(C)Sc1ncnc2c1c(-c1ccccc1)cn2-c1ccc(OC)cc1` (centres undefined)?
ARFGAP1 inhibitor: 4; TDP2 inh: -6; MBD2 inh: -3; LEDGF integ inh: 3; UHRF1 binding: 4; ASAP1 GAP inh: 0

Results for CCCCN(C)C(=O)CNc1nnnn1-c1ccccc1 ?
TDP2 inh: -4; MBD2 inh: 0; LEDGF integ inh: -3; UHRF1 binding: 0

What do the screens show for `CCCn1c(N)c(N2CCCCC2)c(=O)n(CC(=O)Nc2ccc(OC(F)(F)F)cc2)c1=O`?
ARFGAP1 inhibitor: -9; TDP2 inh: 22; MBD2 inh: 18*; LEDGF integ inh: 11; UHRF1 binding: 24*; ASAP1 GAP inh: -11; UHRF1 ctr MBD2: 15; MBD2 DBD conf: 2

What do the screens show for `Cc1nnsc1SCCNC(=O)c1c(F)cccc1F`?
ARFGAP1 inhibitor: -4; TDP2 inh: -8; MBD2 inh: -2; LEDGF integ inh: -3; UHRF1 binding: 4; ASAP1 GAP inh: -22

What do the screens show for `Cc1ccc2sc(N(CCCN(C)C)C(=O)c3ccc(S(=O)(=O)N(C)Cc4ccccc4)cc3)nc2c1C`?
ARFGAP1 inhibitor: 9; TDP2 inh: -6; MBD2 inh: 56*; LEDGF integ inh: -2; UHRF1 binding: 0; ASAP1 GAP inh: -1; UHRF1 ctr MBD2: 3; MBD2 DBD conf: 1

How did O=S(=O)(Nc1cccc(S(=O)(=O)N2CCCC2)c1)c1cccc(Br)c1 do in these assays?
ARFGAP1 inhibitor: -2; TDP2 inh: 0; MBD2 inh: 105*; LEDGF integ inh: -2; UHRF1 binding: -1; ASAP1 GAP inh: -15; UHRF1 ctr MBD2: 8; MBD2 DBD conf: 2

How did COc1cccc(NC(=O)C2CCCN2C(=O)Nc2ccccc2)c1 (centres undefined) do in these assays?
ARFGAP1 inhibitor: -5; TDP2 inh: 2; MBD2 inh: 0; LEDGF integ inh: 0; UHRF1 binding: -2; ASAP1 GAP inh: -10

How did CC(CCN1CCC(C(O)(c2ccccc2)c2ccccc2)CC1)Oc1ccc(C#N)cc1F (centres undefined) do in these assays?
TDP2 inh: -6; MBD2 inh: -6; LEDGF integ inh: 8; UHRF1 binding: 3

What do the screens show for `C[C@H](NC(=O)c1nc[nH]c1C(=O)NC1CCN(C(=O)OC(C)(C)C)CC1)C(=O)OC(C)(C)C`?
ARFGAP1 inhibitor: 7; TDP2 inh: 1; MBD2 inh: -5; LEDGF integ inh: 1; UHRF1 binding: 0; ASAP1 GAP inh: 1

Results for O=C(c1cc(-c2cccc(O)c2)on1)N1CCOCC1 ?
ARFGAP1 inhibitor: -2; TDP2 inh: -14; MBD2 inh: 0; LEDGF integ inh: 4; UHRF1 binding: 2; ASAP1 GAP inh: 7

How did Cc1nn2c(-c3ccc(Cl)cc3)nnc2s1 do in these assays?
ARFGAP1 inhibitor: 2; TDP2 inh: 3; MBD2 inh: 14*; LEDGF integ inh: 0; UHRF1 binding: -16; ASAP1 GAP inh: 3; UHRF1 ctr MBD2: 4; MBD2 DBD conf: 5

What do the screens show for `COC[C@H]1CCCN1c1cccc2c1S(=O)(=O)N1CC[C@H](C1)O2`?
TDP2 inh: 1; MBD2 inh: -11; LEDGF integ inh: 2; UHRF1 binding: -1

Results for O=C1/C(=C\c2ccco2)SC(=S)N1c1ccc(O)cc1 ?
ARFGAP1 inhibitor: 2; TDP2 inh: 8; MBD2 inh: 8; LEDGF integ inh: 11; UHRF1 binding: 5; ASAP1 GAP inh: 3
